An excerpt weighted towards active compounds, which were near 4.9% of everything screened.
STAT1 blocker = reduces IFN-gamma driven STAT1 reporter signal. AID 920. inhibition, % at 5.5 µM. NIH 3T3 STAT1-luciferase reporter, luminescence. 0.35% of 200,000 active;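 active means inhibition above a set limit, the mean inhibition across all tested compounds plus 3 SD, cut at about 34% in these data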;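 further: 0% = IFN-gamma with DMSO and 100% = IFN-gamma with 300 µM nifuroxazide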
STAT1 activator = activators of IFN-gamma induced STAT1 signaling; NIH 3T3 STAT1-luciferase reporter, luminescence; 100% = IFN-gamma alone, no compound; activation (% of control), % at 5.5 µM; 2.6% of 200,000 active; AID 932;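 active means activation above the screen-wide mean activation plus 3 SD, cut at about 130% in these data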;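 further: raw ratio to IFN-gamma control signal so 100% means no change and 0% no light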
STAT3 inh = inhibitors of IL-6 induced STAT3 signaling | 0.89% of 190,000 active | U3A cells, IL-6 STAT3-luciferase reporter, luminescence; host cell line lacks STAT1 | inhibition, % at 5.5 µM;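 active means inhibition above the mean inhibition across all screened compounds plus 3 SD, cut at about 44% in these data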;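 further: 0% = DMSO only wells and 100% = 100 µM nifuroxazide control wells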
STAT3 act = activators of IL-6 induced STAT3 signaling; 0.91% of 190,000 active; U3A cells, IL-6 STAT3-luciferase reporter, luminescence; 100% = signal with IL-6 EC80 alone; activation (% of control), % at 5.6 µM;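 active means activation above the screen-wide mean of compound activation plus 3 SD, cut at about 130% in these data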;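 further: 0% = background luminescence of wells with medium and substrate only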
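Material: STAT3-luciferase reporter U3A cells. Controls: IL-6-treated wells, 100% activation. Read-out: % activation versus median of IL-6-stimulated wells. Probe or stimulus: IL-6 stimulus at 33 ng/mL final. Timing: compound 1 h, then IL-6 6 h at 37 °C. Signal: reporter luminescence signal.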
NF-kB expr up = NF-kB expression increase, human neuronal cells; 1.6% of 190,000 active; fold change at 12.5 µM; NF-kB reporter expression; active compounds read high; AID 1239; in the data active means fold change above about 3.3
APP 5'UTR act = activates APP 5'UTR luciferase reporter | SH-SY5Y APP 5'UTR luciferase reporter, luminescence; zero percent = DMSO vehicle wells | activation, % at 2 µM | 1% of 190,000 active;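 active means activation above a set limit, based on mean plus 3 SD of controls, cut at about 140% in these data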
An asterisk follows results filed as active; nt = not tested or not shown.

SMILES | STAT1 blocker | STAT1 activator | STAT3 inh | STAT3 act | NF-kB expr up | APP 5'UTR act
COc1ccc(/C=N/NC(=S)Nc2ccccc2)cc1 | -38.0 | 133.3* | 7.8 | 95.3 | 2.21 | 35.7
O=C(Nc1cccc(NC(=O)c2ncn[nH]2)c1)c1cccc(Cl)c1 | 1.5 | 98.5 | 0.3 | 101.3 | 1.15 | -18.4
CN1c2ccccc2C(O)=C(C(=S)Nc2ccc(Cl)cc2)S1(=O)=O | 8.8 | 92.1 | 4.6 | 101.0 | 1.03 | -3.2
CN(C)/C=N/NC(=O)c1ccc(Cl)cc1 | -5.4 | 104.4 | 4.9 | 98.0 | 1.19 | -6.2
CCCCOc1ccc(C(=O)Nc2ccc(SC(F)F)cc2)cc1OC | -3.2 | 102.8 | -11.4 | 107.2 | 1.06 | 7.2
CCCc1ccc(OCc2nc(-c3ccc(NC(=O)c4ccco4)cc3)no2)cc1 | -33.5 | 133.0* | -5.7 | 108.5 | 2.3 | 60.8
Cc1oc(C(C)(C)C)c(CN2CCOCC2)c1C(=O)O | 0.8 | 97.4 | 4.7 | 102.1 | 1.07 | 16.7
O=C(N/N=C/c1cn(-c2ccccc2)nc1-c1cc2ccccc2o1)c1ccccc1Br | -22.5 | 120.3 | 11.3 | 93.2 | 1.92 | 187.5*
C=CCc1cc(Cl)ccc1OCCOCCN(C)C | -9.6 | 106.0 | 8.2 | 97.2 | 0.92 | -1.8
CCOc1ccc(-c2nnn(CC(=O)N3CCCC3)n2)cc1OCC | 2.1 | 107.4 | -3.9 | 104.5 | 1 | -15.4
Cc1cc(C2=NNC(=Nc3ccccc3)SC2)c(C)n1C | -44.1 | 141.8* | 12.7 | 96.0 | 2.09 | 9.4
COc1cc(C2C(N3C(=O)c4ccccc4C3=O)C(=O)N2c2cccc(C)c2)cc(OC)c1OC (configuration not stated) | 9.3 | 91.8 | 0.8 | 99.6 | 1.03 | 3.8
CCOC(=O)c1c(C)[nH]c(C(=O)CSc2nccc(C)n2)c1C | -36.1 | 132.2* | 12.7 | 89.2 | 2.23 | 79.8
Cc1cc(O)ccc1Nc1nc(-c2cccs2)cs1 | -22.2 | 120.7 | 12.2 | 97.1 | 7.15* | 147.7*
COc1cc(N=CC2=C(O)c3ccccc3C2=O)cc(OC)c1 | -52.9 | 147.7* | 16.1 | 89.0 | 1.26 | 24.6
CCOC(=O)C1CCC(CNCc2ccccc2C)CC1 (configuration not stated) | -5.0 | 102.8 | -3.2 | 104.7 | 1 | -16.5
CC1(C)C=C(c2ccc(C=O)s2)CC(C)(C)N1C=O | 9.8 | 92.9 | -7.4 | 103.8 | 1.04 | -6.1
Cc1cccnc1CN1CCN(Cc2nc(Cc3cccc(F)c3)no2)CC1 | -13.3 | 111.2 | 18.6 | 92.8 | 1.22 | 12.0
CCOC(=O)CNc1c(-c2ccccc2)nc2ccc(Cl)cn12 | -14.4 | 113.1 | 9.9 | 94.7 | 2.13 | 20.3
O=C(CC1SC(N2CCOCC2)=NC1=O)Nc1cc([N+](=O)[O-])ccc1Cl (configuration not stated) | -3.3 | 101.8 | 15.5 | 93.2 | 1.09 | 0.7
O=C(OCc1csc(-c2ccccc2)n1)c1ccc(O)cc1 | -52.2 | 149.7* | 6.5 | 95.2 | 3.29 | 64.4
O=C(Nc1nccs1)Oc1ccccc1 | 3.3 | 97.0 | 3.8 | 99.1 | 0.92 | 2.7
CC(C)CCNC(=O)c1cccc(C(=O)NCCC(C)C)c1 | 4.6 | 95.7 | 3.9 | 98.1 | 0.98 | 9.2
COc1ccc(C(=O)/C=C/c2cccs2)c(OC(=O)c2cccc([N+](=O)[O-])c2)c1 | -14.0 | 112.5 | -10.4 | 112.5 | 6.01* | 21.4
CCOP(=O)(OCC)C(NC(=O)Nc1ccc(Cl)cc1)C(=O)N(CC)CC (configuration not stated) | 3.0 | 97.3 | 6.2 | 96.7 | 0.94 | 6.2
SMILES | STAT1 blocker | STAT1 activator | STAT3 inh | STAT3 act | NF-kB expr up | APP 5'UTR act
NNC(=O)c1cc2cc3ccccc3nc2s1 | -40.5 | 136.2* | 12.4 | 99.2 | 1.58 | 3.5
O=[N+]([O-])c1ccc(CSc2nc3ccccc3o2)cc1 | -35.9 | 132.2* | 9.2 | 98.7 | 5.02* | 177.4*
N/C(=N\OC(=O)/C=C/c1ccccc1Cl)c1ccccn1 | 43.0* | 59.2 | 69.4* | 43.1 | 4.1* | 123.5
Cc1ccc(NC(=O)CCCN2C(=S)NC(C)(C)CC2C)cc1 (configuration not stated) | 0.0 | 97.7 | 3.6 | 98.5 | 0.97 | 23.4
CC(Sc1nc2c(cc1C#N)CCCCC2)C(=O)O (configuration not stated) | 1.1 | 97.0 | 10.8 | 95.3 | 1.05 | 26.2
CC(C)(C)OC(=O)N/N=C/c1ccc(Br)cc1 | -51.7 | 148.9* | 7.4 | 100.9 | 4.47* | 129.3
c1ccc(-c2cc(-c3ccncc3)nc3ccc4ccccc4c23)cc1 | 2.6 | 97.7 | -3.8 | 101.3 | 0.62 | 14.6
Cn1nc(-c2ccc(Cl)cc2)c2cc(C(=O)N3CCCC3)sc21 | 27.7 | 74.8 | -3.5 | 106.8 | 0.89 | -4.6
COc1cccc(C(c2nnnn2CC2CCCO2)N2CCN(C(=O)c3ccco3)CC2)c1OC (configuration not stated) | -3.8 | 102.5 | 0.9 | 105.8 | 0.93 | 22.5
COc1ccc(N2CCN(CCNC(=O)c3ccc4c(c3)[nH]c(=S)n3c5ccccc5nc43)CC2)cc1 | -4.5 | 102.3 | 3.1 | 100.5 | 1.02 | 11.2
NC(=NC(=O)c1ccccc1)N1N=CCC1c1ccccc1 (configuration not stated) | -2.8 | 99.8 | -4.5 | 107.9 | 1.08 | 10.8
COC(=O)C1C(=O)/C(=C/N(C)C)C(=O)CC1(C)C (configuration not stated) | -3.3 | 102.0 | -2.5 | 103.4 | 6.15* | 36.6
Cn1c(Cc2ccc3c(c2)OCO3)nnc1SCC(=O)NC1CCCC1 | 8.1 | 91.4 | -6.3 | 106.5 | 1.19 | -0.2
Cc1cccc(NC(=O)c2csnn2)n1 | -0.9 | 101.5 | 5.9 | 95.7 | 13.2* | -17.9
N#C/C(=C(/O)COC(=O)CSc1ccc(Cl)cc1)c1nc2ccccc2[nH]1 | 14.4 | 87.1 | 6.1 | 96.8 | 3.93* | 1.4
Oc1ccc(Cl)cc1-c1cc(-c2cccc(Br)c2)n[nH]1 | 0.0 | 100.0 | 11.0 | 96.8 | 1.29 | 8.6
CCn1nnnc1SCC(=O)Nc1nc2ccc(OC)cc2s1 | -23.3 | 118.2 | 2.6 | 101.0 | 1.6 | 7.4
CNC(=O)c1ccc(NC(=O)/C=C/c2cccc(F)c2)cc1 | -28.4 | 127.0 | 17.8 | 91.5 | 2 | 47.3
O=C(NCCc1ccccc1)C1CCC(CNc2nc(=S)[nH]c3ccccc23)CC1 (configuration not stated) | -5.8 | 103.8 | 3.2 | 99.3 | 0.95 | 23.3
COc1ccccc1NC(=O)Cn1c(CCC(=O)O)ccc1-c1ccccc1 | 3.7 | 94.7 | -1.8 | 104.5 | 0.93 | -19.0
C=CCn1c(C)cc(C(=O)CSc2nc3ccccc3c(=O)[nH]2)c1C | -36.8 | 133.9* | 27.6 | 80.7 | 2 | 33.7
COC(=O)c1cc(-c2ccc(OC)cc2)n[nH]1 | -16.7 | 115.7 | 3.2 | 97.3 | 1.13 | 39.5
Cn1c2ccccc2c2cc(C(=O)NNC(=O)CCl)sc21 | -36.9 | 132.9* | -25.2 | 136.7* | 2.03 | 7.1
CCCCOc1ncnc2c1[nH]c1ccc(OCC)cc12 | -0.6 | 100.5 | 24.3 | 83.2 | 1.48 | 0.2
